# “Also recorded” adds a separate entry of the source.
# Key:
# 293 cells = assay: XTT toxicity assay, stable 293 cell lines; type: cell-based, human; settings: 48 hours
# Summary of the method: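 Stable 293 cells in DMEM/FBS were incubated overnight in 5% CO2. The indicated test compound or DMSO control was added, and after a further 48 h viability was measured with an XTT kit per the manufacturer's instructions.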
# FATP5 and FATP2 = assay: Inhibition reversibility assay; type: cell-based, human; settings: 30 min treatment followed by brief washes with PBS
# human FATP2 = human FATP2 (Homo sapiens, UniProt O14975); type: cell-based; settings: for inhibition of FATP2-mediated LCFA uptake: result in words
# Summary of the method: (§1)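 HEK-293 cells stably expressing human FATP4, FATP2 or FATP5 were maintained in DMEM/10% FBS with 1 mg/ml G418. Cells were plated at 30,000–50,000/well overnight to 50–70% confluency. They were preincubated 30 min (5% CO2) with test compound, diluted from DMSO stock into HBSS with 20 mM HEPES, 4.5 g/L glucose and 0.1% fatty-acid-free BSA. Compound in quencher mix containing 2 μM C1-BODIPY-C12 was then added. Fluorescence (ex 488/em 515 nm, bottom read) was recorded every 2 min for 2 h, and uptake velocities were derived by linear regression.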
# human FATP5 = target: T1, human FATP5 (Homo sapiens, UniProt Q9Y2P5); type: cell-based; settings: for inhibition of FATP5-mediated LCFA uptake: result in words
# T1 sequence (Q9Y2P5 1-690): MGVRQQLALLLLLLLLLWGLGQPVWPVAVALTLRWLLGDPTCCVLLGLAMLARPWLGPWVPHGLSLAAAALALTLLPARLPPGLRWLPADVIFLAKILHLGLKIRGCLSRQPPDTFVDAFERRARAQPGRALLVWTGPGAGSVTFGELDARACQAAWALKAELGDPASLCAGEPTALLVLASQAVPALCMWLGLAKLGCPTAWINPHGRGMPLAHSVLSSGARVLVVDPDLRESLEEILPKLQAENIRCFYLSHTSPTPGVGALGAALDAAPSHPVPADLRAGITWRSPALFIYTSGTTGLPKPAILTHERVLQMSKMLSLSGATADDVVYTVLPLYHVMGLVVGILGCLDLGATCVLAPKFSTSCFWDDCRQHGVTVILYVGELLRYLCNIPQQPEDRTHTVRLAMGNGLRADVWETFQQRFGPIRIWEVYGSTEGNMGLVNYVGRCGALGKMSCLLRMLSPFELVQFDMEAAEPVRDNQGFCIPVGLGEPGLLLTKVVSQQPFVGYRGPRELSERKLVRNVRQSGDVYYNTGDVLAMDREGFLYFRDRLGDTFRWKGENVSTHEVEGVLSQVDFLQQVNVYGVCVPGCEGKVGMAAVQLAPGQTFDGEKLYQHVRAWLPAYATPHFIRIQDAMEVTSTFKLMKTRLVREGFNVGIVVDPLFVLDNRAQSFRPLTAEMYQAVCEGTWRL
# Summary of the method: as §1
# [1] = test system: primary human hepatocytes; assay: FACS-based LCFA uptake assay, primary human hepatocytes; type: cell-based; settings: 10 or 100 μM, viable cells
# Summary of the method: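 Suspended primary human hepatocytes were pretreated with test compound at 10 or 100 μM in DMEM (37°C, 5% CO2, 30 min). C1-BODIPY-C12 bound to 0.1% BSA was then added to a final 2 μM for 30 min at 37°C. Uptake was stopped on ice, and cells were centrifuged at 4°C and resuspended in cold PBS. Propidium iodide was added, and mean BODIPY fluorescence of 5000 viable PI-negative cells was taken from histogram plots.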
# hepatic TAG content = assay: 7 week bile acid supplemented high-fat diet feeding; type: in vivo, mouse
# [2] = test system: hepatic triglyceride accumulation; assay: Chronic bile acid injection during high-fat diet; type: in vivo, mouse; settings: 3.2 mg/kg s.c. daily, 47 days
# Summary of the method: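 Individually housed mice on a high-fat diet (60% calories from fat) received daily s.c. injections of test compound, 3.2 mg/kg in 20 μl DMSO, above the right hip for 47 days. Controls received DMSO vehicle. Mice were fasted 4 h and euthanised with CO2, and injection sites were checked for precipitate. Liver lysates were assayed for protein (BCA) and TAG.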
# hepatic LCFA uptake = assay: Non-radioactive in vivo hepatic LCFA uptake assay; parameters: species or system mouse; settings: WT mice, acute injection
# hsFATP4 = hsFATP4 (Homo sapiens, UniProt Q6P1M0); assay: Quencher-based LCFA uptake assay, FATP4 expressing 293 cells; type: cell-based; settings: result in words
# hsFATP4, sequence (Q6P1M0 whole entry): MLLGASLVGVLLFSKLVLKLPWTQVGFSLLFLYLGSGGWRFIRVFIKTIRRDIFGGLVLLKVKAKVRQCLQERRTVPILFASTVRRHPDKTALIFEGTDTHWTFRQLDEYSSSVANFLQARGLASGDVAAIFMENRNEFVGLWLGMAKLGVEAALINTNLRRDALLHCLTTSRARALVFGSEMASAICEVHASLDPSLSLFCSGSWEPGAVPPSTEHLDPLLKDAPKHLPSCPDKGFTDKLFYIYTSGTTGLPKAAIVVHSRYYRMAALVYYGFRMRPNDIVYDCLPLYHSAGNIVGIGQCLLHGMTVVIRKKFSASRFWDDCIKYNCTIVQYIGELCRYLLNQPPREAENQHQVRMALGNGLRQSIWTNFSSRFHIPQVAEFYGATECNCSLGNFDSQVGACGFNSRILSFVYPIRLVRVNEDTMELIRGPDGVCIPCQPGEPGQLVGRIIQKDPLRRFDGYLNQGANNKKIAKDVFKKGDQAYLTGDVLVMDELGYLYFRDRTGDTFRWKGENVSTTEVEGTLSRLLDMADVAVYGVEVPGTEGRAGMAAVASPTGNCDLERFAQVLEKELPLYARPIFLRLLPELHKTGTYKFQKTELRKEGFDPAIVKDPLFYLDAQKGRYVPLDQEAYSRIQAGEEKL
# Summary of the method: as §1
# [3] = test system: primary mouse hepatocytes from C57Bl/6 animals; assay: Quencher based LCFA uptake assay, wild-type mouse primary hepatocytes; type: cell-based
# [4] = 0.5mg/g in high fat food, 7 weeks
SMILES,Reversible Inhibition (FATP5 and FATP2),IC50 (human FATP2),IC50 (human FATP5),inhibition of FATP5-mediated LCFA uptake (human FATP5),inhibition of FATP2-mediated LCFA uptake (human FATP2),further results
"O=c1cc(-c2ccc([N+](=O)[O-])cc2)nc2c(-c3ccc(Cl)cc3)c(Cc3ccccc3)[nH]n12 [CB-5, 2-benzyl-3-(4-chlorophenyl)-5-(4-nitrophenyl)-1H-pyrazolo[5,1-b]pyrimidin-7-one, reference compound]",No (tox),18 µM,7 µM,,,toxicity (XTT assay) (293 cells): marked cytotoxicity
"C[C@H](CCC(=O)O)[C@H]1CC[C@H]2[C@@H]3[C@H](O)C[C@@H]4C[C@H](O)CC[C@]4(C)[C@H]3C[C@H](O)[C@]12C [CA, cholic acid]",complete reversibility and Yes,,31 µM,specifically inhibited FATP5-mediated LCFA uptake,,
"Oc1c(C2=NCCNC(C(F)(F)F)=C2)ccc2ccccc12 [CB-6, 2-[7-(trifluoromethyl)-2,3-dihydro-1H-1,4-diazepin-5-yl]naphthalen-1-ol, reference compound]",irreversible and No,12 µM,38 µM,,,
"COc1cc(/C=C2/SC(=S)N(c3cccc(Cl)c3)C2=O)cc(Br)c1O [CB-2, (5E)-5-[(3-bromo-4-hydroxy-5-methoxyphenyl)methylene]-3-(3-chlorophenyl)-2-thioxothiazolidin-4-one, reference compound]",Yes,8 µM,,,,
C[C@H](CCC(=O)O)[C@H]1CC[C@H]2[C@@H]3[C@H](O)[C@@H](O)[C@@H]4C[C@H](O)CC[C@]4(C)[C@H]3CC[C@]12C [alpha-muricholic acid],,,,no effect on LCFA uptake,,
"C[C@H](CCC(=O)NCCS(=O)(=O)O)[C@H]1CC[C@H]2[C@@H]3[C@@H](O)C[C@@H]4C[C@H](O)CC[C@]4(C)[C@H]3CC[C@]12C [TUDCA, tauroursodeoxycholic acid]",,,,did not inhibit,did not inhibit,inhibition of LCFA uptake by primary human hepatocytes [1]: but not TUDCA
"C[C@H](CCC(=O)O)[C@H]1CC[C@H]2[C@@H]3CC[C@@H]4C[C@H](O)CC[C@]4(C)[C@H]3CC[C@]12C [LCA, lithocholic acid]",,,,no inhibition,no inhibition,"body weight (hepatic TAG content; [4]): Neither DCA nor LCA feeding resulted in changes; caloric output over a 36h period (hepatic TAG content; [4]): Neither DCA nor LCA feeding resulted in changes; food intake (hepatic TAG content; [4]): Neither DCA nor LCA feeding resulted in changes; respiratory rate (hepatic TAG content; [4]): Neither DCA nor LCA feeding resulted in changes; effect on liver TAG content (hepatic TAG content; result in words, LCA in high-fat diet model): had no effect; body weight [2]: nor did it affect food consumption or body weight; food consumption [2]: nor did it affect food consumption or body weight; respiration [2]: neither triggered an increase in respiration; effect on in vivo hepatic LCFA uptake (hepatic LCFA uptake): had no effect; inhibition of FATP4 LCFA uptake (hsFATP4): neither DCA, UDCA, nor LCA inhibited; also recorded: No inhibition; inhibition of LCFA uptake by primary mouse hepatocytes [3]: no inhibition"
"CC(CCC[C@@H](C)[C@H]1CC[C@H]2[C@@H]3[C@H](O)C[C@@H]4C[C@H](O)CC[C@]4(C)[C@H]3C[C@H](O)[C@]12C)C(=O)O (stereo partly drawn) [THCA, 3a,7a,12a-Trihydroxy-5β-cholestanoic acid]",,,,weak inhibition,no inhibition,
"C[C@H](CCC(=O)O)[C@H]1CC[C@H]2[C@@H]3[C@H](O)C[C@@H]4C[C@H](O)CC[C@]4(C)[C@H]3CC[C@]12C [CDCA, chenodeoxycholic acid]",complete reversibility and Yes,,10 µM,specifically inhibited FATP5-mediated LCFA uptake,,
"C[C@H](CCC(=O)NCCS(=O)(=O)O)[C@H]1CC[C@H]2[C@@H]3CC[C@@H]4C[C@H](O)CC[C@]4(C)[C@H]3C[C@H](O)[C@]12C [TDCA, taurodeoxycholic acid]",,,,inhibited neither FATP2 nor FATP5,inhibited neither FATP2 nor FATP5,
